ChEMBL document CHEMBL4007421, “Discovery and Preclinical Characterization of 3-((4-(4-Chlorophenyl)-7-fluoroquinoline-3-yl)sulfonyl)benzonitrile, a Novel Non-acetylenic Metabotropic Glutamate Receptor 5 (mGluR5) Negative Allosteric Modulator for Psychiatric Indications” (J Med Chem, 2017)
Activity calls are given as the source filed them. The rule behind the calls is not given here.

Experiments:
[1] = target: T1, Cytochrome P450 1A2 (Homo sapiens, UniProt P05177); test: Inhibition of CYP1A2 in human liver microsomes; type: ADME
T1 sequence (P05177 whole entry): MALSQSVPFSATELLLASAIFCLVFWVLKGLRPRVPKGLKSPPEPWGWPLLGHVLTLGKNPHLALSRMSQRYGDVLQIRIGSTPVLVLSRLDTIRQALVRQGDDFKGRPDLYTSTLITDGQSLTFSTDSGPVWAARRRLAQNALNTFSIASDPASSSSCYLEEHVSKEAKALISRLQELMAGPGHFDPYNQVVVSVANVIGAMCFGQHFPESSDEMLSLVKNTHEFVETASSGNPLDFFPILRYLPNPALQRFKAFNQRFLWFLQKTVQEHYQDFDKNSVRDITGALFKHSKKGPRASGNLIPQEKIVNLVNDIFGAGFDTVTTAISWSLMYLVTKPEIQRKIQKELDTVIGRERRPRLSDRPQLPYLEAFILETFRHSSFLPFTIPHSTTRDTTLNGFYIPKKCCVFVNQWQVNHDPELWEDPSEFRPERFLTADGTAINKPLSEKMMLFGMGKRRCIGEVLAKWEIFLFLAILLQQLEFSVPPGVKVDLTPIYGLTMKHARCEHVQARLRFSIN

[2] = target: Metabotropic glutamate receptor 5 (Rattus norvegicus, UniProt P31424); test: Displacement of [3H]M-MPEP from mGluR5 in Sprague-Dawley rat cerebrocortical membranes after 60 mins
[3] = test system: Plasma; test: Plasma concentration in Wistar rat at 30 mg/kg, po administered as single dose; type: ADME, organism-based; settings: in vivo
[4] = test system: Liver; test: Intrinsic clearance in dog liver microsomes at 2.5 uM assessed per gram of liver; type: ADME, Canis lupus familiaris, microsome
[5] = Terminal elimination half life in male Crl:CD(SD) rat at 4.5 mg/kg, po; type: ADME, organism-based; settings: in vivo, read-out: beta t1/2 (converted)
In short: (§1)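 Single-dose PK: i.v. and oral dosing in Crl:CD(SD) rats and beagle dogs, plus a pilot oral nasogastric study in Cynomolgus monkeys using a Type IV lipid formulation. Rat i.v. vehicle was 80% cosolvent. Monkeys were fasted from 2 h before until 2 h after dosing, n=3 per sex. Rats also received [14C]-labelled compound orally at 50 mg/kg, with total radioactivity followed. Parameters are means; monkey values are medians.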

[6] = Clearance in male beagle dog at 0.5 mg/kg, iv administered as infusion; type: ADME, organism-based, Canis lupus familiaris; settings: in vivo
[7] = Terminal elimination half life in male beagle dog at 0.5 mg/kg, iv administered as infusion; type: ADME, organism-based, Canis lupus familiaris; settings: in vivo, read-out: beta t1/2 (converted); in short: as §1
[8] = test system: Liver; test: Intrinsic clearance in human liver microsomes at 2.5 uM assessed per gram of liver; type: ADME, microsome
[9] = Terminal elimination half life in fasted female cynomolgus monkey at 9 mg/kg, po administered as single dose; type: ADME, organism-based, Macaca fascicularis; settings: in vivo, read-out: beta t1/2 (converted); in short: as §1
[10] = Cmax in fasted female beagle dog at 1 mg/kg, po; type: ADME, organism-based, Canis lupus familiaris; set-up: dose 1 mg/kg, route oral; settings: in vivo
[11] = Plasma concentration in Wistar rat at 1 mg/kg, po after 75 mins; type: ADME, organism-based
In short: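 Plasma levels taken right after the Vogel test (~75 min after oral dose) following single oral doses in lipid-based formulations; data pooled from four experiments; mean±SD.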

[12] = AUC in female Crl:CD(SD) rat at 0.5 mg/kg, iv; type: ADME, organism-based; settings: in vivo
[13] = test system: Rattus norvegicus; test: Therapeutic index, ratio of plasma concentration causing effect on spatial learning performance in po dosed Wistar rat by Morris water maze test to plasma concentration causing anxiolytic activity in Wistar rat by Vogel punished drinking conflict test
In short: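 Index is the plasma level in rats at 30 mg/kg p.o. in the Morris water maze (sampled after the last trial on Day 4) divided by the plasma level at the Vogel minimum effective dose. Vogel plasma was sampled right after the test.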

[14] = test system: MDR1; test: Apparent inward permeability in MDCK2-MDR1 cells; type: ADME, cell-based, Canis lupus familiaris; settings: dog, MDCK-MDR1
[15] = Plasma concentration in po dosed Wistar rat dosed 1 hr prior to first daily trial by Morris water maze test; type: ADME, organism-based
[16] = target: Cytochrome P450 2C9 (Homo sapiens, UniProt P11712); test: Inhibition of CYP2C9 in human liver microsomes; type: ADME
[17] = Cmax in female beagle dog at 0.5 mg/kg, iv administered as infusion; type: ADME, organism-based, Canis lupus familiaris; set-up: dose 0.5 mg/kg, route intravenous; settings: in vivo
[18] = AUC in female Crl:CD(SD) rat at 4.5 mg/kg, po; type: ADME, organism-based; settings: in vivo
[19] = test system: Rattus norvegicus; test: Anxiolytic activity in Wistar rat assessed as increase in water drinking time during punished period at 10 mg/kg, po qd for 19 days by Vogel punished drinking conflict test; type: functional, organism-based
In short: (§2)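 Vogel punished-drinking test in rats after 24 h water deprivation, with 60 s unpunished drinking; oral 10 mg/kg given once daily for 19 days, vehicle group dosed only on Day 19 as first-dose control; plasma sampled right after test; n=10 per group; ANOVA with Duncan post-hoc.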

[20] = test system: Rattus norvegicus; test: Anxiolytic activity in Wistar rat assessed as increase in water drinking time during punished period at 10 mg/kg, po qd measured after first dosing by Vogel punished drinking conflict test; type: functional, organism-based; in short: as §2
[21] = AUC in male Crl:CD(SD) rat at 0.5 mg/kg, iv; type: ADME, organism-based; settings: in vivo
[22] = AUC in fasted female beagle dog at 1 mg/kg, po; type: ADME, organism-based, Canis lupus familiaris; settings: in vivo
[23] = Tmax in female Crl:CD(SD) rat at 4.5 mg/kg, po; type: ADME, organism-based; settings: in vivo; in short: as §1
[24] = target: Cytochrome P450 3A4 (Homo sapiens, UniProt P08684); test: Inhibition of CYP3A4 in human liver microsomes; type: ADME
[25] = Clearance in male Crl:CD(SD) rat at 0.5 mg/kg, iv; type: ADME, organism-based; settings: in vivo
[26] = Cmax in fasted male cynomolgus monkey at 9 mg/kg, po administered as single dose; type: ADME, organism-based, Macaca fascicularis; set-up: dose 9 mg/kg, route oral; settings: in vivo
[27] = Terminal elimination half life in male Crl:CD(SD) rat at 0.5 mg/kg, iv; type: ADME, organism-based; settings: in vivo, read-out: beta t1/2 (converted); in short: as §1
[28] = test system: Rattus norvegicus; test: Anxiolytic activity in po dosed Wistar rat assessed as reduction in ultrasonic vocalization; type: functional
[29] = Plasma concentration in Wistar rat at 10 mg/kg, po qd for 19 days during Vogel punished drinking conflict test; type: ADME, organism-based; in short: as §2
[30] = test system: Rattus norvegicus; test: Effect on spatial learning performance in po dosed Wistar rat measured as escape latency dosed 1 hr prior to first daily trial by Morris water maze test; type: ADME, organism-based; settings: in vivo
In short: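 Morris water maze with male Harlan-Wistar rats (190–220 g): three trials a day for 4 days, hidden 10 cm platform, video tracking; 30 mg/kg p.o. in Type IV lipid formulation 1 h before first daily trial; plasma taken after last Day 4 trial; 7–17 rats/group.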

[31] = test system: Rattus norvegicus; test: Toxicity in po dosed Harlan-Wistar rat assessed as effect on ambulatory movement at 10 to 30 mg/kg, po by photocell-based activity monitor test; type: organism-based; settings: in vivo
In short: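 Male Wistar rats were given 0, 10, 30 or 50 mg/kg p.o. Spontaneous locomotor activity (ambulatory movement) was recorded in a photocell-based activity monitor.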

[32] = AUC(0 to 8 hrs) in fasted male cynomolgus monkey at 9 mg/kg, po administered as single dose; type: ADME, organism-based, Macaca fascicularis; set-up: dose 9 mg/kg, time < 6 hr, route oral; settings: in vivo
[33] = Tmax in male Crl:CD(SD) rat at 4.5 mg/kg, po; type: ADME, organism-based; settings: in vivo; in short: as §1
[34] = Terminal elimination half life in female Crl:CD(SD) rat at 4.5 mg/kg, po; type: ADME, organism-based; settings: in vivo, read-out: beta t1/2 (converted); in short: as §1

Sequence of Cytochrome P450 2C9 (P11712 whole entry, the tested form may be a part): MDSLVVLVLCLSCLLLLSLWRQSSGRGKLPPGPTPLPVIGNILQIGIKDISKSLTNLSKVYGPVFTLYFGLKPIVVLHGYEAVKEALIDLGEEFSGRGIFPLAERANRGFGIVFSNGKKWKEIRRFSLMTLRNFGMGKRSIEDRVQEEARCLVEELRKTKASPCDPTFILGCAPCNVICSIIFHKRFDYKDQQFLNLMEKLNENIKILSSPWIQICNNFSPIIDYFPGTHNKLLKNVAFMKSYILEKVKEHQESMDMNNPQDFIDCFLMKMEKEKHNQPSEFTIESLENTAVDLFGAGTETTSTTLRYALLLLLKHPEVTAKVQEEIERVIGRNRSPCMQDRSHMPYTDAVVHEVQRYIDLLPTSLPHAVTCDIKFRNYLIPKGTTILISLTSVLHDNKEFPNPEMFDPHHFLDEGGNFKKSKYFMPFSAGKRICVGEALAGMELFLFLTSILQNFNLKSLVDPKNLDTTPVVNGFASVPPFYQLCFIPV
Sequence of Cytochrome P450 3A4 (P08684 whole entry): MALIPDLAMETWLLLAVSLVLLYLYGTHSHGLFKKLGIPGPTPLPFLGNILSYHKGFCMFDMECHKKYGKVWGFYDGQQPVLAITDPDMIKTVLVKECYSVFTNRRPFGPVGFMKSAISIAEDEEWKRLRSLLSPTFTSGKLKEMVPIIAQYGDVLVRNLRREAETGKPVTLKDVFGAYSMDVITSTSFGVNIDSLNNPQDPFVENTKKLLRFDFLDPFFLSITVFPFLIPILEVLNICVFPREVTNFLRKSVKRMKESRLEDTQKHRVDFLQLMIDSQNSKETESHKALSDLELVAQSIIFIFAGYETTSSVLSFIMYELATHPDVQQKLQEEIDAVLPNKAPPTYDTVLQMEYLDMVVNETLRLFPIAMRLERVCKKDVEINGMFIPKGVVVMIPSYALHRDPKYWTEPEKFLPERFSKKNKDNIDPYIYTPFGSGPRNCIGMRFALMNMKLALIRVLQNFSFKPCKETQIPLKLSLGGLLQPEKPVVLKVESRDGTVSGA
Sequence of Metabotropic glutamate receptor 5 (P31424 whole entry): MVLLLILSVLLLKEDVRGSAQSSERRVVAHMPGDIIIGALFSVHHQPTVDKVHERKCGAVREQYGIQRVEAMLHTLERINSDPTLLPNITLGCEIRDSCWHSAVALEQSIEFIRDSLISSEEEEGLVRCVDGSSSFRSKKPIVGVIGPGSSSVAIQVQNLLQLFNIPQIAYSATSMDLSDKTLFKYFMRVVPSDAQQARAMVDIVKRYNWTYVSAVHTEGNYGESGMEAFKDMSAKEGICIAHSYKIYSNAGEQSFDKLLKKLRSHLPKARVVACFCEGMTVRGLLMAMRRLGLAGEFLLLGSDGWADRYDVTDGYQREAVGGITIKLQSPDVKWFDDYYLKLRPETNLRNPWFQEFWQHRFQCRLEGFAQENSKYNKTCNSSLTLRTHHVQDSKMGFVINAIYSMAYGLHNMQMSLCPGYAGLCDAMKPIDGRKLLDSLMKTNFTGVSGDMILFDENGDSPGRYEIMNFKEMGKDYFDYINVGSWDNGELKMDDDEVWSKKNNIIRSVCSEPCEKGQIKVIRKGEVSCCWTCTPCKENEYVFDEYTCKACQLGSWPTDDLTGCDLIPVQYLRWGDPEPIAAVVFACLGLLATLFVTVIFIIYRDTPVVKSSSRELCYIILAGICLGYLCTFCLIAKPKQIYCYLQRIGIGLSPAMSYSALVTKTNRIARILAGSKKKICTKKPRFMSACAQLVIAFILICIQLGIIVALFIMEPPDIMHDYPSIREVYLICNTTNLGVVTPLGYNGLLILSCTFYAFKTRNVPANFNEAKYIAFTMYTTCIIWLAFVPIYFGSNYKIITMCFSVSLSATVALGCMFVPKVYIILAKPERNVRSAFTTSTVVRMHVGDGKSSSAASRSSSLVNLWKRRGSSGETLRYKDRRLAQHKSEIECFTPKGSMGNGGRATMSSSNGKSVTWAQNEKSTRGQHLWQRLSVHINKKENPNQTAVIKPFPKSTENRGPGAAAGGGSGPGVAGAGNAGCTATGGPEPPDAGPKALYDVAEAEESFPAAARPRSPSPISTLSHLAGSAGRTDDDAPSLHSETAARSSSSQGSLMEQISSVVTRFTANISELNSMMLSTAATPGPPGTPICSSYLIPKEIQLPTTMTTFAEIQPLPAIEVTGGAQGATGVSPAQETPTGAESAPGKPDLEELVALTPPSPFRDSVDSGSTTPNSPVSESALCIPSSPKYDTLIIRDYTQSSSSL

IC50 [1]: > 10 µM | Ki [2]: 0.0553 µM | concentration [3]: 986 nM | CLint [4]: 0.27 mL/min/g | half-life [5]: 7.06 h | clearance [6]: 6.43 mL/min/kg | half-life [7]: 12.2 h | CLint [8]: 0.31 mL/min/g | half-life [9]: 2.1 h | Cmax [10]: 551 nM | concentration at 1.25 h [11]: 99 nM | AUC [12]: 1.38 µM·h | Papp [14]: 11.5 ×10⁻⁶ cm/s | concentration at 1 h [15]: 986 nM | IC50 [16]: > 10 µM | Cmax [17]: 1140 nM | AUC [18]: 7.3 µM·h | AUC [21]: 0.707 µM·h | AUC [22]: 1.68 µM·h | Tmax [23]: 0.75 h | IC50 [24]: > 10 µM | clearance [25]: 27.9 mL/min/kg | Cmax [26]: 57 nM | half-life [27]: 5.13 h | concentration at 456 h [29]: 513 nM | MED [30]: > 30 mg/kg | AUC(0-t) at 6 h [32]: 0.132 µM·h | Tmax [33]: 0.75 h | half-life [34]: 6.3 h
Compound: N#Cc1cccc(S(=O)(=O)c2cnc3cc(F)ccc3c2-c2ccc(Cl)cc2)c1
TI [13]: 28.3 | Activity [19]: Active | Activity [20]: Active | Activity [28]: Dose-dependent effect | ED50 [28]: 1.5 mg/kg | Activity [30]: Non-Toxic | Activity [31]: Non-Toxic
